Measurements as given in ChEMBL document CHEMBL1944580, “Synthesis of novel sulfonamide-1,2,4-triazoles, 1,3,4-thiadiazoles and 1,3,4-oxadiazoles, as potential antibacterial and antifungal agents. Biological evaluation and conformational analysis studies” (2012).
Values after ≈ are worked out from the molar mass of the structure shown.

Key:
Staphylococcus aureus [1] = test: Antibacterial activity against Staphylococcus aureus ATCC 6538 after 24 hrs by micro dilution method; format: functional; details: ATCC 6538, 24 h
In short: (§1)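 Microdilution MIC in 96-well plates. Bacterial suspensions adjusted in sterile saline to 1.0 × 10^5 CFU/ml, giving 1.0 × 10^4 cfu per well in LB broth. Compounds tested at up to 1 mg/ml. Plates incubated 24 h. MIC taken as the lowest concentration with no visible growth under a binocular microscope. OD at 655 nm was also read against a blank and the positive control. Streptomycin and ampicillin were the positive controls.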

Bacillus cereus [2] = test: Antibacterial activity against Bacillus cereus clinical isolate after 24 hrs by micro dilution method; format: functional; in short: as §1
Micrococcus flavus [3] = test: Antibacterial activity against Micrococcus flavus ATCC 10240 after 24 hrs by micro dilution method; format: functional; details: ATCC 10240, 24 h; in short: as §1
Listeria monocytogenes [4] = test: Antibacterial activity against Listeria monocytogenes NCTC 7973 after 24 hrs by micro dilution method; format: functional; details: NCTC 7973, 24 h; in short: as §1
Pseudomonas aeruginosa [5] = test: Antibacterial activity against Pseudomonas aeruginosa ATCC 27853 after 24 hrs by micro dilution method; format: functional; details: ATCC 27853, 24 h; in short: as §1
Enterobacter cloacae [6] = test: Antibacterial activity against Enterobacter cloacae human isolate after 24 hrs by micro dilution method; format: functional; in short: as §1
Salmonella typhimurium [7] = test: Antibacterial activity against Salmonella Typhimurium ATCC 13311 after 24 hrs by micro dilution method; format: functional, Salmonella enterica subsp. enterica serovar Typhimurium; details: Salmonella enterica, ATCC 13311, 24 h; in short: as §1
Escherichia coli [8] = test: Antibacterial activity against Escherichia coli ATCC 35210 after 24 hrs by micro dilution method; format: functional; details: ATCC 35210, 24 h; in short: as §1
Staphylococcus aureus [9] = test: Antibacterial activity against Staphylococcus aureus ATCC 6538 treated for 24 hrs followed by sub-cultivated for 72 hrs by micro dilution method; format: functional
In short: (§2)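 2 µl from each well was serially subcultured into 100 µl fresh broth per well and incubated a further 72 h. MBC is the lowest concentration with no visible growth, taken as 99.5% killing of the original inoculum. Streptomycin and ampicillin were the positive controls.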

Bacillus cereus [10] = test: Antibacterial activity against Bacillus cereus clinical isolate treated for 24 hrs followed by sub-cultivated for 72 hrs by micro dilution method; format: functional; in short: as §2
Micrococcus flavus [11] = test: Antibacterial activity against Micrococcus flavus ATCC 10240 treated for 24 hrs followed by sub-cultivated for 72 hrs by micro dilution method; format: functional; in short: as §2
Listeria monocytogenes [12] = test: Antibacterial activity against Listeria monocytogenes NCTC 7973 treated for 24 hrs followed by sub-cultivated for 72 hrs by micro dilution method; format: functional; in short: as §2
Pseudomonas aeruginosa [13] = test: Antibacterial activity against Pseudomonas aeruginosa ATCC 27853 treated for 24 hrs followed by sub-cultivated for 72 hrs by micro dilution method; format: functional; in short: as §2
Enterobacter cloacae [14] = test: Antibacterial activity against Enterobacter cloacae human isolate treated for 24 hrs followed by sub-cultivated for 72 hrs by micro dilution method; format: functional; in short: as §2
Salmonella typhimurium [15] = test: Antibacterial activity against Salmonella Typhimurium ATCC 13311 treated for 24 hrs followed by sub-cultivated for 72 hrs by micro dilution method; format: functional, Salmonella enterica subsp. enterica serovar Typhimurium; details: Salmonella enterica; in short: as §2
Escherichia coli [16] = test: Antibacterial activity against Escherichia coli ATCC 35210 treated for 24 hrs followed by sub-cultivated for 72 hrs by micro dilution method; format: functional; in short: as §2
Talaromyces funiculosus [17] = test: Antifungal activity against Penicillium funiculosum ATCC 36839 after 72 hrs by serial dilution method; format: functional; details: ATCC 36839, 72 h
In short: (§3)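 Modified microdilution MIC. Spores were washed from malt agar cultures with sterile 0.85% saline containing 0.1% Tween 80 and adjusted to about 1.0 × 10^5 per 100 µl well in malt broth. Compounds were dissolved in DMSO (1 mg/ml). Plates incubated 72 h at 28 °C. MIC is the lowest concentration with no visible growth under a binocular microscope. Bifonazole and ketoconazole were the references.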

Penicillium ochrochloron [18] = test: Antifungal activity against Penicillium ochrochloron ATCC 9112 after 72 hrs by serial dilution method; format: functional; details: ATCC 9112, 72 h; in short: as §3
Trichoderma viride [19] = test: Antifungal activity against Trichoderma viride IAM 5061 after 72 hrs by serial dilution method; format: functional; details: IAM 5061, 72 h; in short: as §3
Aspergillus fumigatus [20] = test: Antifungal activity against Aspergillus fumigatus human isolate after 72 hrs by serial dilution method; format: functional; in short: as §3
Aspergillus niger [21] = test: Antifungal activity against Aspergillus niger ATCC 6275 after 72 hrs by serial dilution method; format: functional; details: ATCC 6275, 72 h; in short: as §3
Aspergillus flavus [22] = test: Antifungal activity against Aspergillus flavus ATCC 9643 after 72 hrs by serial dilution method; format: functional; details: ATCC 9643, 72 h; in short: as §3
Aspergillus versicolor [23] = test: Antifungal activity against Aspergillus versicolor ATCC 11730 after 72 hrs by serial dilution method; format: functional; details: ATCC 11730, 72 h; in short: as §3
Fulvia fulva [24] = test: Antifungal activity against Fulvia fulva after 72 hrs by serial dilution method; format: functional; in short: as §3
Talaromyces funiculosus [25] = test: Antifungal activity against Penicillium funiculosum ATCC 36839 treated for 72 hrs followed by sub-cultivated for 5 days by serial dilution method; format: functional
In short: (§4)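 MFC obtained after the 72 h, 28 °C malt-broth microdilution (spore inoculum about 1.0 × 10^5 per well, compounds from 1 mg/ml DMSO). 2 µl was serially subcultured into 100 µl broth per well and incubated a further 5 days at 28 °C. MFC is the lowest concentration with no visible growth, taken as 99.5% killing of the original inoculum.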

Penicillium ochrochloron [26] = test: Antifungal activity against Penicillium ochrochloron ATCC 9112 treated for 72 hrs followed by sub-cultivated for 5 days by serial dilution method; format: functional; in short: as §4
Trichoderma viride [27] = test: Antifungal activity against Trichoderma viride IAM 5061 treated for 72 hrs followed by sub-cultivated for 5 days by serial dilution method; format: functional; in short: as §4
Aspergillus fumigatus [28] = test: Antifungal activity against Aspergillus fumigatus human isolate treated for 72 hrs followed by sub-cultivated for 5 days by serial dilution method; format: functional; in short: as §4
Aspergillus niger [29] = test: Antifungal activity against Aspergillus niger ATCC 6275 treated for 72 hrs followed by sub-cultivated for 5 days by serial dilution method; format: functional; in short: as §4
Aspergillus flavus [30] = test: Antifungal activity against Aspergillus flavus ATCC 9643 treated for 72 hrs followed by sub-cultivated for 5 days by serial dilution method; format: functional; in short: as §4
Aspergillus versicolor [31] = test: Antifungal activity against Aspergillus versicolor ATCC 11730 treated for 72 hrs followed by sub-cultivated for 5 days by serial dilution method; format: functional; in short: as §4
Fulvia fulva [32] = test: Antifungal activity against Fulvia fulva treated for 72 hrs followed by sub-cultivated for 5 days by serial dilution method; format: functional; in short: as §4

MIC (Staphylococcus aureus [1]) [µM] | MIC (Bacillus cereus [2]) [µM] | MIC (Micrococcus flavus [3]) [µM] | MIC (Listeria monocytogenes [4]) [µM] | MIC (Pseudomonas aeruginosa [5]) [µM] | MIC (Enterobacter cloacae [6]) [µM] | MIC (Salmonella typhimurium [7]) [µM] | MIC (Escherichia coli [8]) [µM] | MIC (Talaromyces funiculosus [17]) [µM] | MIC (Penicillium ochrochloron [18]) [µM] | MIC (Trichoderma viride [19]) [µM] | MIC (Aspergillus fumigatus [20]) [µM] | SMILES | MBC (Staphylococcus aureus [9]) [µM] | MBC (Bacillus cereus [10]) [µM] | MBC (Micrococcus flavus [11]) [µM] | MBC (Listeria monocytogenes [12]) [µM] | MBC (Pseudomonas aeruginosa [13]) [µM] | MBC (Enterobacter cloacae [14]) [µM] | MBC (Salmonella typhimurium [15]) [µM] | MBC (Escherichia coli [16]) [µM] | also measured
500 (≈ 200 µg/mL) | 250 (≈ 100 µg/mL) | 250 (≈ 100 µg/mL) | 500 (≈ 200 µg/mL) | 500 (≈ 200 µg/mL) | 500 (≈ 200 µg/mL) | 250 (≈ 100 µg/mL) | 250 (≈ 100 µg/mL) | 130 (≈ 52.1 µg/mL) | 130 (≈ 52.1 µg/mL) | 60 (≈ 24 µg/mL) | 130 (≈ 52.1 µg/mL) | CCCNc1nnc(Cc2cc(OC)c(OC)cc2S(=O)(=O)N(C)C)s1 | 500 (≈ 200 µg/mL) | 500 (≈ 200 µg/mL) | 500 (≈ 200 µg/mL) | 500 (≈ 200 µg/mL) | 500 (≈ 200 µg/mL) | 500 (≈ 200 µg/mL) | 500 (≈ 200 µg/mL) | 250 (≈ 100 µg/mL) | MIC (Aspergillus niger [21]): 60 µM (≈ 24 µg/mL); MIC (Aspergillus flavus [22]): 130 µM (≈ 52.1 µg/mL); MIC (Aspergillus versicolor [23]): 250 µM (≈ 100 µg/mL); MIC (Fulvia fulva [24]): 60 µM (≈ 24 µg/mL); MFC (Talaromyces funiculosus [25]): 250 µM (≈ 100 µg/mL); MFC (Penicillium ochrochloron [26]): 250 µM (≈ 100 µg/mL); MFC (Trichoderma viride [27]): 130 µM (≈ 52.1 µg/mL); MFC (Aspergillus fumigatus [28]): 250 µM (≈ 100 µg/mL); MFC (Aspergillus niger [29]): 130 µM (≈ 52.1 µg/mL); MFC (Aspergillus flavus [30]): 250 µM (≈ 100 µg/mL); MFC (Aspergillus versicolor [31]): 500 µM (≈ 200 µg/mL); MFC (Fulvia fulva [32]): 130 µM (≈ 52.1 µg/mL)
380 (≈ 152 µg/mL) | 250 (≈ 100 µg/mL) | 380 (≈ 152 µg/mL) | 380 (≈ 152 µg/mL) | 250 (≈ 100 µg/mL) | 460 (≈ 184 µg/mL) | 250 (≈ 100 µg/mL) | 380 (≈ 152 µg/mL) | 250 (≈ 100 µg/mL) | 500 (≈ 200 µg/mL) | 130 (≈ 52.1 µg/mL) | 130 (≈ 52.1 µg/mL) | COc1cc(Cc2nnc(NC(C)C)s2)c(S(=O)(=O)N(C)C)cc1OC | 460 (≈ 184 µg/mL) | 500 (≈ 200 µg/mL) | 380 (≈ 152 µg/mL) | 460 (≈ 184 µg/mL) | 380 (≈ 152 µg/mL) | 460 (≈ 184 µg/mL) | 500 (≈ 200 µg/mL) | 460 (≈ 184 µg/mL) | MIC (Aspergillus niger [21]): 250 µM (≈ 100 µg/mL); MIC (Aspergillus flavus [22]): 250 µM (≈ 100 µg/mL); MIC (Aspergillus versicolor [23]): 250 µM (≈ 100 µg/mL); MIC (Fulvia fulva [24]): 130 µM (≈ 52.1 µg/mL); MFC (Talaromyces funiculosus [25]): 500 µM (≈ 200 µg/mL); MFC (Penicillium ochrochloron [26]): 750 µM (≈ 300 µg/mL); MFC (Trichoderma viride [27]): 250 µM (≈ 100 µg/mL); MFC (Aspergillus fumigatus [28]): 250 µM (≈ 100 µg/mL); MFC (Aspergillus niger [29]): 750 µM (≈ 300 µg/mL); MFC (Aspergillus flavus [30]): 750 µM (≈ 300 µg/mL); MFC (Aspergillus versicolor [31]): 750 µM (≈ 300 µg/mL); MFC (Fulvia fulva [32]): 250 µM (≈ 100 µg/mL)
